Laboratory results as given in ChEMBL document CHEMBL3352265, “Potentially bioactive organotin(IV) compounds: synthesis, characterization, in vitro bioactivities and interaction with SS-DNA” (Eur J Med Chem, 2014).
The source made the active and inactive calls. The calls are words filed in the database; no cut-off is given here.

Assays:
[1] = system: Staphylococcus aureus; test: Antibacterial activity against Staphylococcus aureus ATCC 6538 at 40 mg/mL after 24 hrs by disc diffusion method; type: functional
Method in brief: (§1)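 Disc diffusion. Strains grown in nutrient broth at 37 °C for 24 h. 1% culture (about 10^6 CFU/mL) mixed into nutrient agar at 45 °C and poured. 4 mm paper discs received compound at 40 mg/mL stock in DMSO; final concentrations tested were […]. DMSO served as negative control, roxithromycin and cefixime as positive controls. Triplicate plates incubated at 37 °C for 24 h. Complete-inhibition zone diameter (mm) recorded as the mean of 3.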

[2] = system: Agrobacterium tumefaciens; test: Antitumor activity against Agrobacterium tumefaciens -induced tumor at 1000 ug/ml after 21 days by potato disc bioassay technique; type: functional
Method in brief: (§2)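 Potato disc assay with 48 h culture of A. tumefaciens At-10. Inoculum contained compound at […]. Red-skinned potatoes sterilized in 0.1% HgCl2; 8 mm × 4 mm discs placed ten per 1.5% agar plate, […] each. Incubated at 28 °C in the dark for 21 days, in triplicate. Discs stained with Lugol's and tumors counted. Percent inhibition calculated against the negative control.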

[3] = system: Agrobacterium tumefaciens; test: Antitumor activity against Agrobacterium tumefaciens -induced tumor at 10 ug/ml after 21 days by potato disc bioassay technique; type: functional; method in brief: as §2
[4] = system: Escherichia coli; test: Induction of Escherichia coli pBR322 DNA damage assessed as open circular form at 1000 ug/ml after 60 mins by gel electrophoresis
[5] = system: Mucor; test: Antifungal activity against Mucor FCBP 0400 at 40 mg/mL by disc diffusion method; type: functional, organism-based
Method in brief: (§3)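 Disc diffusion on SDA. Fungi cultured at 28 °C for 24 h. 4 mm discs received compound at 40 mg/mL stock in DMSO. DMSO served as negative control, terbinafine as positive control. Plates incubated at 28 °C for 7 days. Growth diameter (mm) measured and inhibition calculated against the negative control. MIC taken as the lowest concentration with no growth.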

[6] = system: Bordetella bronchiseptica; test: Antibacterial activity against Bordetella bronchiseptica ATCC 4617 after 18 hrs by microdilution method; type: functional
Method in brief: (§4)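 Broth microdilution. Twofold dilutions in culture broth at […]. Each well inoculated with bacterial suspension (10^8 CFU/mL, about 10^5 CFU/well). Sterility control and growth control (broth plus DMSO) included. Incubated at 36 °C for 18 h, in triplicate. MIC taken as the lowest concentration inhibiting growth, given in micrograms per mL.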

[7] = system: Aspergillus fumigatus; test: Antifungal activity against Aspergillus fumigatus FCBP 66 after 7 days by disc diffusion method; type: functional, organism-based; method in brief: as §3
[8] = system: Mucor; test: Antifungal activity against Mucor FCBP 0400 at 40 mg/mL after 7 days by disc diffusion method; type: functional; method in brief: as §3
[9] = system: Escherichia coli; test: Induction of Escherichia coli pBR322 DNA damage assessed as open circular form at 1 ug/ml after 60 mins by gel electrophoresis
[10] = system: Aspergillus niger; test: Antifungal activity against Aspergillus niger FCBP 0198 after 7 days by disc diffusion method; type: functional, organism-based; method in brief: as §3
[11] = system: Aspergillus niger; test: Antifungal activity against Aspergillus niger FCBP 0198 at 40 mg/mL after 7 days by disc diffusion method; type: functional; method in brief: as §3
[12] = system: Bordetella bronchiseptica; test: Antibacterial activity against Bordetella bronchiseptica ATCC 4617 at 40 mg/mL after 24 hrs by disc diffusion method; type: functional; method in brief: as §1
[13] = system: Klebsiella aerogenes; test: Antibacterial activity against Enterobacter aerogenes ATCC 13048 at 40 mg/mL after 24 hrs by disc diffusion method; type: functional; method in brief: as §1
[14] = system: Bacillus spizizenii; test: Antibacterial activity against Bacillus subtilis ATCC 6633 at 40 mg/mL after 24 hrs by disc diffusion method; type: functional; method in brief: as §1
[15] = system: Artemia salina; test: Cytotoxicity in brine shrimp assessed as mortality after 24 hrs; type: functional
[16] = system: Escherichia coli; test: Induction of Escherichia coli pBR322 DNA damage assessed as open circular form at 10 ug/ml after 60 mins by gel electrophoresis
[17] = system: Aspergillus flavus; test: Antifungal activity against Aspergillus flavus FCBP 0064 after 7 days by disc diffusion method; type: functional, organism-based; method in brief: as §3
[18] = system: Agrobacterium tumefaciens; test: Antitumor activity against Agrobacterium tumefaciens -induced tumor at 100 ug/ml after 21 days by potato disc bioassay technique; type: functional; method in brief: as §2
[19] = system: Salmonella typhimurium; test: Antibacterial activity against Salmonella typhimurium ATCC 14028 at 40 mg/mL after 24 hrs by disc diffusion method; type: functional; conditions: Salmonella enterica subsp. enterica serovar Typhimurium; method in brief: as §1
[20] = system: Escherichia coli; test: Induction of Escherichia coli pBR322 DNA damage assessed as open circular form at 100 ug/ml after 60 mins by gel electrophoresis
[21] = system: Aspergillus flavus; test: Antifungal activity against Aspergillus flavus FCBP 0064 at 40 mg/mL after 7 days by disc diffusion method; type: functional; method in brief: as §3
[22] = system: Aspergillus fumigatus; test: Antifungal activity against Aspergillus fumigatus FCBP 66 at 40 mg/mL after 7 days by disc diffusion method; type: functional; method in brief: as §3
[23] = system: Escherichia coli; test: Antibacterial activity against Escherichia coli ATCC 15224 at 40 mg/mL after 24 hrs by disc diffusion method; type: functional; method in brief: as §1
[24] = system: Klebsiella aerogenes; test: Antibacterial activity against Enterobacter aerogenes ATCC 13048 after 18 hrs by microdilution method; type: functional, organism-based; method in brief: as §4
[25] = system: Bacillus spizizenii; test: Antibacterial activity against Bacillus subtilis ATCC 6633 after 18 hrs by microdilution method; type: functional; method in brief: as §4
[26] = system: Escherichia coli; test: Antibacterial activity against Escherichia coli ATCC 15224 after 18 hrs by microdilution method; type: functional; method in brief: as §4
[27] = system: Staphylococcus aureus; test: Antibacterial activity against Staphylococcus aureus ATCC 6538 after 18 hrs by microdilution method; type: functional; method in brief: as §4
[28] = system: Salmonella typhimurium; test: Antibacterial activity against Salmonella typhimurium ATCC 14028 after 18 hrs by microdilution method; type: functional; conditions: Salmonella enterica subsp. enterica serovar Typhimurium; method in brief: as §4

Row | Substance | inhibition zone (IZ) [1] [mm] | Activity [2] [%] | Activity [3] [%] | Activity [4] | MIC [5] [µg/mL] | MIC [7] [µg/mL] | inhibition zone (IZ) [8] [mm] | Activity [9] | MIC [10] [µg/mL] | inhibition zone (IZ) [11] [mm] | inhibition zone (IZ) [12] [mm] | inhibition zone (IZ) [13] [mm] | inhibition zone (IZ) [14] [mm] | LD50 [15] [µg/mL] | Activity [16] | MIC [17] [µg/mL] | Activity [18] [%] | inhibition zone (IZ) [19] [mm] | Activity [20] | inhibition zone (IZ) [21] [mm] | further results
1 | N-[(2-methoxyphenyl)]-4-oxo-4-[(triphenylstannyl)oxy]butanamide | 0 | 77.5 | 32.2 | Active | 6.25 | 6.25 | 23 | Active | 3.12 | 40 | 32 | 11 | 0 | 0.793 | Active | 6.25 | 54.9 | 0 | Active | 26 | MIC [6]: 12.5 µg/mL; inhibition zone (IZ) [22]: 28 mm; inhibition zone (IZ) [23]: 0 mm; MIC [24]: 25 µg/mL
2 | Diphenylstannanediyl bis(4-(2-methoxyphenylamino)-4-oxobutanoate | 16 | 85.3 | 43.9 | Active | 6.25 | 6.25 | 22 | Active | 1.56 | 30 | 11 | 15 | 17 | 0.403 | Active | 6.25 | 62.2 | 0 | Active | 26 | MIC [6]: 200 µg/mL; MIC [25]: 100 µg/mL; MIC [26]: 25 µg/mL; MIC [27]: 100 µg/mL; inhibition zone (IZ) [22]: 32 mm; inhibition zone (IZ) [23]: 14 mm; MIC [24]: 150 µg/mL
3 | N-[(2-methoxyphenyl)]-4-oxo-4-[(tribenzylstannyl)oxy]butanamide | 17 | 76.1 | 20.3 | Active | 200 | 150 | 12 | Active | 150 | 15 | 13 | 13 | 13 | 0.793 | Active | 200 | 62 | 15 | Active | 12 | MIC [6]: 100 µg/mL; MIC [25]: 200 µg/mL; MIC [26]: 50 µg/mL; MIC [28]: 200 µg/mL; MIC [27]: 100 µg/mL; inhibition zone (IZ) [22]: 15 mm; inhibition zone (IZ) [23]: 16 mm; MIC [24]: 150 µg/mL
4 | N-[(2-methoxyphenyl)]-4-oxo-4-[(tributylstannyl)oxy]butanamide | 12 | 87.8 | 52.3 | inactive | 3.12 | 3.12 | 20 | inactive | 1.56 | 40 | 12 | 18 | 19 | 0.433 | inactive | 3.12 | 72.4 | 0 | inactive | 32 | MIC [6]: 100 µg/mL; MIC [25]: 50 µg/mL; MIC [26]: 150 µg/mL; MIC [28]: 100 µg/mL; MIC [27]: 150 µg/mL; inhibition zone (IZ) [22]: 32 mm; inhibition zone (IZ) [23]: 0 mm; MIC [24]: 100 µg/mL
5 | N-[(2-methoxyphenyl)]-4-oxo-4-[(tricyclohexylstannyl)oxy]butanamide | 0 | 80.9 | 36.5 | inactive | 150 | 150 | 18 | inactive | 200 | 0 | 0 | 0 | 0 | 0.493 | inactive | 150 | 57.4 | 8 | inactive | 18 | MIC [26]: 200 µg/mL; MIC [28]: 200 µg/mL; inhibition zone (IZ) [22]: 16 mm; inhibition zone (IZ) [23]: 9 mm
6 | N-[(2-methoxyphenyl)]-4-oxo-4-[(triethylstannyl)oxy]butanamide | 28 | 84.1 | 48.3 | Active | 0.78 | 0.78 | 34 | Active | 0.78 | 48 | 38 | 22 | 36 | 0.881 | Active | 0.78 | 70.3 | 26 | Active | 46 | MIC [6]: 6.25 µg/mL; MIC [25]: 6.25 µg/mL; MIC [26]: 6.25 µg/mL; MIC [28]: 6.25 µg/mL; MIC [27]: 50 µg/mL; inhibition zone (IZ) [23]: 34 mm; MIC [24]: 6.25 µg/mL
